KCNK9 block – inhibitors of human KCNK9 two-pore domain potassium channel. 310,000 tested, 1.2% active. B-score at 10 µM. Q9NPC2. HEK293 KCNK9, FluxOR thallium flux fluorescence; hits give low values;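 active means ratio B-score over 3 SD below the library mean, with starting fluorescence within 5 SD of its mean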;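 further: negative B-score means less thallium flux so channel inhibition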
Kir21 inh – blocks the mouse Kir2.1 inward-rectifier potassium channel. HEK293-Kir2.1, FluxOR thallium flux fluorescence; hits give low values. B-score at 10 µM. 310,000 tested, 0.85% active;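 active means fluorescence ratio B-score at or below minus 3 SD of library scores, with starting-brightness B-score within 2 SD, cut at about -4.2 in these data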;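 further: channel flux triggered by added potassium and thallium sulfate stimulus; B-score of peak minus minimum fluorescence over baseline after thallium stimulus; more negative B-score means stronger Kir2.1 block with less thallium influx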
KCNK3 inh – human KCNK3 channel inhibition, primary screen; O14649; CHO-KCNK3 thallium flux, FluxOR fluorescence; hits give low values; B-score at 10 µM; 340,000 tested, 0.84% active; AID 602410;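 active means B-score under library mean minus 4 SD, starting fluorescence ratio at most library mean plus 5 SD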;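 further: more negative B-score means stronger inhibition of thallium flux through KCNK3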
Target sequence (O14649 whole entry, looked up): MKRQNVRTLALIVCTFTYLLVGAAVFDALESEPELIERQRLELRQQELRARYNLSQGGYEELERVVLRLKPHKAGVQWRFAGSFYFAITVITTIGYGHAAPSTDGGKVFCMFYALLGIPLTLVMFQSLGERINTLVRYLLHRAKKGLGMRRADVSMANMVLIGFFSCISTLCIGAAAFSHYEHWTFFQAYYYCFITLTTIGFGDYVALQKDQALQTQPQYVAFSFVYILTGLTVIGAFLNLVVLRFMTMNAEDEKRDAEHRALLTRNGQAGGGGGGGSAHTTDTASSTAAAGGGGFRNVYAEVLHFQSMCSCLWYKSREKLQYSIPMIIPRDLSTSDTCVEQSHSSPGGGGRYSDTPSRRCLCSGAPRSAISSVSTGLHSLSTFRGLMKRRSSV
KCNQ1 pot – potentiates or activates the human KCNQ1 potassium channel | P51787 | CHO-K1 KCNQ1, thallium flux FluxOR fluorescence; hits give high values | B-score at 10 µM | 310,000 tested, 0.35% active | AID 2648;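 active means fluorescence ratio B-score, a plate-corrected score, at least three library SD, with initial intensity B-score within 5 SD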
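Schedule – 37 °C overnight plating, 90-min dark dye load, 20-min compound pretreatment · System – stable KCNQ1 CHO-K1 line · Probe or stimulus – thallium- and potassium-containing depolarizing buffer · Measured by – kinetic FluxOR fluorescence, 10 s baseline plus 110 s post-stimulus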
KCNQ1 block – inhibitors of human KCNQ1 potassium channel; B-score at 10 µM; 310,000 tested, 1.3% active; CHO-K1 KCNQ1, FluxOR thallium flux fluorescence; hits give high values; P51787;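 active means compounds whose thallium flux B-score, printed positive for inhibition, exceeds three library SD while starting fluorescence stays within three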;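 further: channel opened by potassium depolarization with thallium stimulus after 20 min compound exposure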
hERG protect – compounds protecting human hERG from proarrhythmic drug block; CHO-hERG, FluxOR thallium flux, dofetilide IC70 present; activation (rescue from dofetilide block), less the hit threshold, % at 10 µM; 310,000 tested, 0.51% active; AID 1511;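 active means activation above the mean of controls blocked by dofetilide plus 5 SD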;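 further: thallium influx through hERG after potassium depolarization seen as dye fluorescence rise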
Numbers without * were called inactive; i = inactive; / = not tested or not shown. An excerpt weighted towards active compounds, which were near 3.7% of everything screened.

SMILES | KCNK9 block | Kir21 inh | KCNK3 inh | KCNQ1 pot | KCNQ1 block | hERG protect
CCOc1ccccc1NC(=O)CN1CCC(C(=O)c2ccc(F)cc2)CC1 | -7.1* | -0.13 | i | i | i | -5
CCOc1ccc(NC(=O)CN2C(=O)NC(C)(c3ccc(OC(F)F)cc3)C2=O)cc1 (stereo not drawn) | i | 0.15 | i | i | i | -4
COc1ccc(-c2noc(CNC(=O)c3ccc4c(c3)OCO4)n2)cc1OC | i | 1.9 | i | i | i | -4
N#Cc1nc(-c2cccc(Cl)c2)oc1N1CCC(C(N)=O)CC1 | i | 0.13 | i | i | i | -2
O=C(CSCc1ccc([N+](=O)[O-])cc1)NC1CC1 | i | -0.08 | i | i | i | -5
Cc1ccc(OCc2nc(C#N)c(N3CCCCC3)o2)cc1 | i | -2.5 | i | i | i | -11
O=C1CC(N(CCc2ccccc2)C(=S)Nc2ccccc2)C(=O)N1c1ccc(Br)cc1 (stereo not drawn) | i | 2.3 | i | i | 6* | -4
COc1ccc(CCNC(=O)Cn2cccc2C(=O)c2ccccc2C)cc1OC | i | -5* | i | i | i | -8
COc1ccc(C(C(=O)NC2CCCCC2)N(Cc2cccs2)C(=O)Cc2c[nH]c3ccccc23)cc1 (stereo not drawn) | -7.3* | 1.4 | i | i | i | -9
O=C(COC(=O)COc1ccccc1)NC1CCS(=O)(=O)C1 (stereo not drawn) | / | / | i | / | / | /
COc1ccc(-c2csc(N(CC3CCCO3)C(=O)c3ccc(C)cc3)n2)cc1 (stereo not drawn) | i | -0.95 | i | i | i | -11
Cc1ccc(-c2ccc(SCC(=O)c3ccccc3)nn2)cc1 | i | 3.7 | i | i | i | -7
Cc1ccc2nc(Cl)c3cc(C(=O)N(CCN(C)C)Cc4ccco4)sc3c2c1 | i | -4.5* | i | i | i | -16
Cc1ccc(CN2CC(C(=O)N3CC=C(c4ccccc4)CC3)CC2=O)cc1 (stereo not drawn) | i | -0.25 | i | i | i | -17
O=P(Cc1cc(Br)cc(Br)c1OCCO)(c1ccccc1)c1ccccc1 | -6.7* | -1.2 | i | i | i | -10
O=C(O)COn1c(-c2ccc(Cl)cc2)nc2ccc(Cl)cc21 | i | -0.12 | i | i | i | -11
CCOC(=O)c1c(NS(C)(=O)=O)sc2c1CCC(C)C2 (stereo not drawn) | i | -0.25 | i | 8* | i | 1
O=C(CCc1ccccc1)NC(=S)Nc1ccccc1Br | i | 0.48 | i | i | i | 5.0*
COc1cc(CCC(=O)OCC(=O)NCCc2ccc(S(N)(=O)=O)cc2)cc(OC)c1OC | / | / | i | / | / | /
NNC(=O)Cn1c(-c2nonc2N)nc2ccccc21 | i | 0.13 | i | i | i | -12
Cc1cc(NC(=O)c2cc(-c3ccncc3)nc3ccccc23)ccc1Br | / | / | -13* | / | / | /
Cc1nc(SCC(=O)Nc2ccc(CN3CCCC3)cc2)c2c(C)c(C)sc2n1 | / | / | i | / | / | /
CC1(C)CC(=O)C2=C(C1)NC1=C(C(=O)c3ccccc31)C2c1cc([N+](=O)[O-])ccc1O (stereo not drawn) | i | 0.34 | i | i | 6* | -13
O=C(O)c1ccccc1C(=O)c1ccc2oc(=O)[nH]c2c1 | / | / | i | / | / | /
C=CCn1c(SCC(=O)N(CCOC)c2c(N)n(CC(C)C)c(=O)[nH]c2=O)nc2ccccc21 | i | 0.03 | i | i | i | -13
COc1ccc([N+](=O)[O-])c(S(=O)(=O)c2ccc(Cl)cc2)n1 | i | -4.6* | i | i | i | -8
CC1(c2ccccc2)CC(C)(C)N2C(=O)/C(=C3\SC(=S)NC3=O)c3cccc1c32 (stereo not drawn) | i | -1.5 | i | 81* | i | -6
CCCCn1c(N)c(N(CCOC)C(=O)CSCc2cccc(C)c2)c(=O)[nH]c1=O | i | -1.7 | i | i | i | -12
O=C(NC(=S)Nc1cnc2ccccc2c1)c1ccccc1 | i | -0.74 | i | i | i | -8
